Among the data in the array DNA melting data of Ke et al. (doi:10.1101/2024.01.08.574731) are folding enthalpy and Tm values, retold here.

Data set [1] in a line: folding enthalpy; higher = less favourable; fluorescence melt of hairpins on a sequencing array, two-state fit. Particulars: sodium 0.088 M. The method in brief:
(§1)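 To match UV melts, fitted temperatures were raised by 9.35 °C. These fits were bootstrapped two-state models that gave melting temperature and folding enthalpy, combined by inverse variance over four replicates. The input was normalised Cy3 fluorescence of library hairpins with annealed Cy3 and quencher oligos on a sequenced MiSeq flow cell, imaged in 50 mM Na-HEPES pH 8.0, 25 mM NaCl in 2.5 °C steps up to 60 °C.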

Data set [2] can be described thus: melting temperature; fluorescence melt of hairpins on a sequencing array, two-state fit, raised by 9.35 °C to match UV melts. Particulars: sodium 0.088 M. The method in brief: as §1

Consider GACACCGAAAGGTCTGTC ((((((....)))..))), for which the folding enthalpy in data set [1] was -16.6 kcal/mol. Moreover, the Tm in data set [2] amounted to 35.2 °C.
The matching figures for GACACCGAAAGGTGAGTC ((((((....)))..))): -9.36 kcal/mol and 37.3 °C.
The matching figures for GACACCGAAAGGTTGGTC ((((((....)))..))): -16.6 kcal/mol and 40.8 °C.
As to GACACCGGAAACGATGTC ((((.((....)).)))), the folding enthalpy in data set [1] was -29.6 kcal/mol. Also, the Tm in data set [2] turned out to be 45.2 °C.
On the same counts, the results for GACACCGGAAACGGCGTC (((.(((....))).))) are -43 kcal/mol and 52.6 °C.
On the same counts, the results for GACACGCGAAAGCGGTC (((.(((....)))))) are -15.3 kcal/mol and 56 °C.
For the sequence GACACGGGAAACCACGTC (((..((....))..))), the folding enthalpy in data set [1] is -29 kcal/mol. In data set [2], the Tm came out at 34.6 °C.
Consider GACACGGGAAACCGCGTC (((.(((....))).))), for which the folding enthalpy in data set [1] is -47.8 kcal/mol. Also, the Tm in data set [2] came out at 50.9 °C.
In the case of GACACTACGAAAGTAGTC (((..(((....)))))), the folding enthalpy in data set [1] was -10.3 kcal/mol. The Tm in data set [2] turned out to be 32.4 °C.
As for GACACTGAAAAGTGTC ((((((....)))))), in data set [1], the folding enthalpy is -34.5 kcal/mol. Moreover, the Tm in data set [2] turned out to be 58.6 °C.
On the same counts, the results for GACAGACCGAAAGGTGTC (((..(((....)))))) are -19.5 kcal/mol and 44.3 °C.
The matching figures for GACAGACGAAAGTCGTC (((.(((....)))))): -17.8 kcal/mol and 53 °C.
On the same counts, the results for GACAGCCGAAAGGCGGTC (((.(((....))).))) are -20.1 kcal/mol and 67 °C.
As for GACAGCCGAAAGGCGTC (((.(((....)))))), the folding enthalpy in data set [1] was -12.7 kcal/mol. Moreover, the Tm in data set [2] stood at 60 °C.
For GACAGCGAAAGCTCGGTC ((((((....)))..))), the folding enthalpy in data set [1] was -10.6 kcal/mol. The Tm in data set [2] amounted to 46.8 °C.
On the same counts, the results for GACAGCGAAAGCTCGTC ((((((....))).))) are -19.6 kcal/mol and 50.5 °C.
Consider GACAGCGAAAGCTCTGTC ((((((....)))..))), for which the folding enthalpy in data set [1] is -15.2 kcal/mol. The Tm in data set [2] is 39.6 °C.
The matching figures for GACAGCGAAAGCTGAGTC ((((((....)))..))): -8.14 kcal/mol and 39.2 °C.
On the same counts, the results for GACAGCGAAAGCTGGGTC ((((((....)))..))) are -12.4 kcal/mol and 62 °C.
On the same counts, the results for GACAGCGAAAGCTGTGTC ((((((....)))..))) are -10.8 kcal/mol and 56.9 °C.
For the sequence GACAGCGAAAGCTTCGTC ((((((....)))..))), the folding enthalpy in data set [1] is -13 kcal/mol. Moreover, in data set [2], the Tm was 43.9 °C.
The matching figures for GACAGGACGAAAGTCGTC (((..(((....)))))): -16.7 kcal/mol and 42.6 °C.
The matching figures for GACAGGCGAAAGCCGGTC (((.(((....))).))): -25.9 kcal/mol and 67.1 °C.
On the same counts, the results for GACAGGGCGAAAGCCGTC (((..(((....)))))) are -14.1 kcal/mol and 49.6 °C.
On to GACAGTCCGAAAGGAGTC (((..(((....)))))), for which, in data set [1], the folding enthalpy was -17 kcal/mol. In addition, the Tm in data set [2] turned out to be 30.3 °C.
On the same counts, the results for GACAGTGCGAAAGCAGTC (((..(((....)))))) are -13.3 kcal/mol and 40.5 °C.
For the sequence GACAGTGGAAACACCGTC (((.(((....))).))), the folding enthalpy in data set [1] was -24.8 kcal/mol. For the same sequence, the Tm in data set [2] was determined as 39.6 °C.
The matching figures for GACAGTGGAAACGTTGTC ((((..(....)..)))): -20.9 kcal/mol and 36.2 °C.
For GACATACGAAAGTACGTC (((.(((....))).))), in data set [1], the folding enthalpy is -27 kcal/mol. In addition, in data set [2], the Tm amounted to 42.5 °C.
The matching figures for GACATGCGAAAGCACGTC (((.(((....))).))): -26.3 kcal/mol and 52.4 °C.
On the same counts, the results for GACATGGGAAACCACGTC (((.(((....))).))) are -26.7 kcal/mol and 38.8 °C.
On the same counts, the results for GACATGGGAAACCGTGTC ((((.((....)).)))) are -30.9 kcal/mol and 52.1 °C.
As to GACATTCCGAAAGGAGTC (((..(((....)))))), the folding enthalpy in data set [1] was -12.3 kcal/mol. Further, the Tm in data set [2] was 28.6 °C.
As for GACATTGGAAACAATGTC (((((((....))))))), the folding enthalpy in data set [1] was -44.1 kcal/mol. In data set [2], the Tm stood at 56.6 °C.
On the same counts, the results for GACCAAGAAATTGGTC ((((((....)))))) are -25.9 kcal/mol and 54.4 °C.
The matching figures for GACCACCGAAAGGTGTC (((.(((....)))))): -12.7 kcal/mol and 47.5 °C.
The matching figures for GACCACGAAAGTGAGGTC ((((((....)))..))): -22.8 kcal/mol and 48.3 °C.
Take GACCACGAAAGTGCTGTC ((((((....)))..))): the folding enthalpy in data set [1] was -17.2 kcal/mol. Besides, the Tm in data set [2] came out at 34 °C.
The matching figures for GACCACGAAAGTGGGGTC ((((((....)))..))): -13.2 kcal/mol and 61.2 °C.
Regarding GACCACGAAAGTGTGGTC ((((((....)))..))), in data set [1], the folding enthalpy was -41 kcal/mol. Besides, in data set [2], the Tm turned out to be 55.2 °C.
On to GACCACGAAAGTGTGTC ((((((....))).))), for which the folding enthalpy in data set [1] was -27.3 kcal/mol. The Tm in data set [2] was 52.9 °C.
The matching figures for GACCACGGAAACGTAGCC (.(.(((....))).).): -9.48 kcal/mol and 23.6 °C.
The matching figures for GACCACGGAAACGTAGTC (((.(((....))).))): -22.6 kcal/mol and 37 °C.
Take GACCACGGAAACGTGATC ((.((((....)))).)): the folding enthalpy in data set [1] was -19.9 kcal/mol. In addition, the Tm in data set [2] came out at 43.3 °C.
Regarding GACCAGACGAAAGTCGTC (((..(((....)))))), the folding enthalpy in data set [1] is -12.5 kcal/mol. The Tm in data set [2] was determined as 31.7 °C.
The matching figures for GACCAGCCGAAAGGCGTC (((..(((....)))))): -7.85 kcal/mol and 34.5 °C.
For GACCAGGGAAACCCAGTC (((..((....))..))), the folding enthalpy in data set [1] is -18.4 kcal/mol. For the same sequence, the Tm in data set [2] came out at 29.1 °C.
The matching figures for GACCAGGGAAACCTGATC ((.((((....)))).)): -22.3 kcal/mol and 34.8 °C.
On the same counts, the results for GACCATACGAAAGTAGTC (((..(((....)))))) are -9.93 kcal/mol and 25.7 °C.
On the same counts, the results for GACCATGGAAACATAGTC (((.(((....))).))) are -19.8 kcal/mol and 30.8 °C.
As for GACCATGGAAACGTGGTC (((((.(....).))))), the folding enthalpy in data set [1] is -42.7 kcal/mol. In addition, the Tm in data set [2] came to 52.6 °C.
Turning to GACCCAGGAAACCAGGTC ((((..(....)..)))), the folding enthalpy in data set [1] is -24.3 kcal/mol. Moreover, the Tm in data set [2] stood at 34 °C.
The matching figures for GACCCAGGAAACTGGGCC (.(((((....))))).): -16.5 kcal/mol and 47.9 °C.
The matching figures for GACCCCCGAAAGGGAGTC (((.(((....))).))): -28.8 kcal/mol and 54 °C.
On the same counts, the results for GACCCCGAAAGGGAGGTC ((((((....)))..))) are -21.8 kcal/mol and 49.4 °C.
Take GACCCCGAAAGGGAGTC ((((((....))).))): the folding enthalpy in data set [1] was -23 kcal/mol. Moreover, the Tm in data set [2] came to 56.5 °C.
On to GACCCCGAAAGGGTGTC ((((((....))).))), for which the folding enthalpy in data set [1] is -26.6 kcal/mol. Further, in data set [2], the Tm turned out to be 57.6 °C.
On the same counts, the results for GACCCTCCGAAAGGAGTC (((..(((....)))))) are -7.33 kcal/mol and 23.4 °C.
The matching figures for GACCCTGGAAACAGGGTC (((((((....))))))): -36.9 kcal/mol and 67.7 °C.
On the same counts, the results for GACCCTGGAAACGGGGTC (((((.(....).))))) are -40.3 kcal/mol and 57.6 °C.
For GACCGAGCGAAAGCTGTC (((..(((....)))))), the folding enthalpy in data set [1] is -15.3 kcal/mol. Moreover, the Tm in data set [2] is 36.8 °C.
The matching figures for GACCGAGGAAACTCGATC ((.((((....)))).)): -21.1 kcal/mol and 40.7 °C.
The matching figures for GACCGAGGAAACTCGGCC (.(((((....))))).): -15.1 kcal/mol and 46.6 °C.
The matching figures for GACCGCCGAAAGGCTGTC (((.(((....))).))): -20.6 kcal/mol and 55.5 °C.
As for GACCGCGAAAGCGAAGTC ((((((....)))..))), the folding enthalpy in data set [1] was -16.9 kcal/mol. Besides, the Tm in data set [2] came to 47.4 °C.
Turning to GACCGCGAAAGCGCAGTC ((((((....)))..))), in data set [1], the folding enthalpy was -16.3 kcal/mol. In data set [2], the Tm was 38 °C.
On the same counts, the results for GACCGCGGAAACACGGTC (((((.(....).))))) are -52 kcal/mol and 55.5 °C.
The matching figures for GACCGCGGAAACGTGGTC ((((.((....)).)))): -44.8 kcal/mol and 62.8 °C.
The matching figures for GACCGGCGAAAGCCCGTC (((.(((....))).))): -16.9 kcal/mol and 50.8 °C.
In the case of GACCGGCGAAAGCCGTC (((.(((....)))))), the folding enthalpy in data set [1] is -8.28 kcal/mol. Further, the Tm in data set [2] amounted to 49.1 °C.
On the same counts, the results for GACCGGGCGAAAGCCGTC (((..(((....)))))) are -10.3 kcal/mol and 40.4 °C.
The matching figures for GACCGGGGAAACCCAGTC (((.(((....))).))): -23.6 kcal/mol and 42.8 °C.
The matching figures for GACCGGGGAAACCCGATC ((.((((....)))).)): -19.9 kcal/mol and 44 °C.
